Some of the results follow. A number with no mark means an inactive call. The source made the active and inactive calls. Cut-off read from the data, not from the text of the source, unless noted: active = activation above about 33%; inactive = the rest.
system: not listed separately; assay: activators of apoptotic CHOP UPR arm, confirmation, cell-based, CHO-CHOP luciferase reporter, single concentration (AID 463112); details: CHO-CHOP cells, CHOP-luciferase reporter luminescence; at 10 µM; stronger effect = higher value; percent of tunicamycin response, DMSO as zero;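 note: 0% = DMSO wells and 100% = tunicamycin 10 µg/mL wells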
In short: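 Material: CHOP-luciferase reporter CHO cells; controls: tunicamycin 10 µg/mL as high control, DMSO alone as low control; signal: luciferase luminescence measured with Steady-Glo reagent; timing: overnight cell seeding before dosing, 6 h compound exposure at 37 °C; doses: 10 µM single point, 0.5% DMSO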

| SMILES | activation |
| --- | --- |
| CC1(C)CCSC(/C=C/c2ccccc2)=N1 | 68% (active) |
| O=[N+]([O-])c1ccc(C=Nc2ccc(Cl)cc2Cl)s1 | 74.2% (active) |
| CC(C)(C)Nc1nc(-c2ccccn2)nc2ccccc12 | 20.4% |
| O=C1Nc2ccc(Br)cc2/C1=N/N=C/C1=C(N2CCOCC2)C(=C\c2ccccc2)/CC1 | 53.4% (active) |
| O=C1CC(c2cccc(Cl)c2)CC(O)=C1C=Nc1ccccc1 (centres undefined) | 70.8% (active) |
| Cc1c(NC(=O)CSc2cccc3cccnc23)c(=O)n(-c2ccccc2)n1C | 123% (active) |
| COc1ccc(C(C[N+](=O)[O-])n2nc(C)cc2C)cc1 (centres undefined) | 60% (active) |
| Cc1cccc(CS(=O)(=O)c2ncc(Cl)c(C(=O)Nc3ccc(F)cc3)n2)c1 | 88.1% (active) |
| S=C1SCN(CCN2CCOCC2)CN1Cc1ccccc1 | 102% (active) |
| O=C(CN1CCN(S(=O)(=O)c2cc(Cl)ccc2Cl)CC1)c1ccc(O)c(O)c1 | 21.2% |
| CCCOC1CCCN(Cc2cn(C)nc2-c2ccccc2F)C1 (centres undefined) | -0.8% |
| C=CS(=O)c1sc(Cl)c(N2CCOCC2)c1[N+](=O)[O-] (centres undefined) | -10.6% |
| CC(C)(C)C(=O)OCc1nc(-c2ccc(O)c(O)c2)cs1 | 144% (active) |
| COc1cccc2sc(Nc3nc(C)c(C(C)=O)s3)nc12 | 58.5% (active) |
| CCOc1ccc2nc(Cl)c(C3CC(c4ccccc4)=NN3C(=O)c3cccs3)cc2c1 (centres undefined) | -1.15% |
| Cc1ccc(-c2nnc(-c3ccc(NC(=O)c4cccs4)cc3)o2)cc1 | 134% (active) |
| COc1ccc2c(c1OC)C(=O)OC2Nc1nc(-c2ccccc2)cs1 (centres undefined) | 29.9% |
| CCc1nn(-c2cc(Oc3cccc4ccccc34)nc(-c3ccccc3)n2)c(N)c1C#N | 40.1% (active) |
| CCOC(=O)c1sc(NC(=O)CCN2CCOCC2)c(C(=O)OCC)c1C | -1.25% |
| CCOC(=O)c1cnc(Nc2nc3ccccc3o2)nc1CSC(=S)N1CCCCC1 | 92.7% (active) |

| SMILES | activation |
| --- | --- |
| COCCNc1nc(-n2nc(C)cc2C)nc2sc3c(c12)CCCC3 | 8.5% |
| CSc1nnc(NC(=O)c2nc(S(=O)(=O)Cc3ccc(C)cc3)ncc2Cl)s1 | 87% (active) |
| Cc1cc(N/N=C\c2ccc(Br)cc2)nc(-n2nc(C)cc2C)n1 | 12.3% |
| OCCNc1nc(Nc2ccc(Cl)c(Cl)c2)nc2ccccc12 | 41% (active) |
| CC(=O)/C(=N\Nc1ccc(Cl)cc1Cl)Sc1cccc2cccnc12 | 184% (active) |
| CCc1ccc2c(c1)C1(NN=C(c3ccccc3)S1)C(=O)N2 (centres undefined) | 98.4% (active) |
| COc1ccc(-c2cc(C(F)(F)F)nc(S(C)(=O)=O)n2)cc1OC | 210% (active) |
| CCCCCC(=O)Nc1ccc(C(=O)N/N=C/c2ccc([N+](=O)[O-])cc2)cc1 | 79% (active) |
| Cc1ccc(Oc2nc(-c3ccccn3)nc3ccccc23)cc1 | 1.5% |
| Oc1c(CN2CCN(c3ccc(F)cc3)CC2)cc(Cl)c2cccnc12 | 196% (active) |
| O=C(N/N=C\c1cc2c(cc1Cl)OCO2)c1ccc(Br)s1 | 50.2% (active) |
| N#Cc1cccc(NC(=O)COC(=O)c2ccccc2C(=O)c2ccc(Cl)c([N+](=O)[O-])c2)c1 | 26.1% |
| CSc1nc(-c2ccccc2)nc(C(Cl)Cl)n1 | 28.5% |
| COC(=O)c1ccc(C(=O)Nc2cc(Cl)ccc2Cl)cc1NC(=O)c1ccccc1C | 10.6% |
| COc1cc(/C=C2/C(=O)ON=C2C)ccc1OCc1ccccc1F | 3.58% |
| COc1ccccc1/C=N\Nc1cc(C)nc(-n2nc(C)cc2C)n1 | 38% (active) |
| COc1ccccc1N=Cc1c(O)c2ccccc2oc1=O | 124% (active) |
| Nc1nc(CC(=O)CSc2ccc(Cl)cc2)nc(Nc2ccc(F)cc2)n1 | 40% (active) |
| COc1ccc(C(=O)NCC(=O)N/N=C/c2ccc([N+](=O)[O-])o2)cc1OC | 35.6% (active) |
| CS(=O)(=O)N(Cc1ccccc1)c1ccc(C(=O)NN=C2CCCCCC2)cc1 | -1.8% |

molecular target: Sentrin-specific protease 8 (Homo sapiens) (UniProt Q96LD8); assay: SENP8 protease inhibitors, retest, confirmation, biochemical, luminescence, single concentration (AID 488912;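 active = mean inhibition across replicates above about 50%, limit read from the data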); details: Recombinant SENP8, Z-RLRGG-aminoluciferin luminescence, 60 min; at 12.5 µM; stronger effect = higher value
Sequence (Q96LD8 whole entry, looked up): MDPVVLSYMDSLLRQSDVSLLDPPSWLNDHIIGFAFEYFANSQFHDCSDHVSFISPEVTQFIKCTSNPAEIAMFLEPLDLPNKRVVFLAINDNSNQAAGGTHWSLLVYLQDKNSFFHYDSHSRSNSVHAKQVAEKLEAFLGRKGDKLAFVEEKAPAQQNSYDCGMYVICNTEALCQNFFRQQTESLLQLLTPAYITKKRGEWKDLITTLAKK

| SMILES | inhibition |
| --- | --- |
| O=[N+]([O-])c1ccc(C=Nc2ccc(Cl)cc2Cl)s1 | 9.7% |
| COc1cccc2sc(Nc3nc(C)c(C(C)=O)s3)nc12 | 51.3% (active) |
| COc1ccccc1N=Cc1c(O)c2ccccc2oc1=O | 43.2% |

molecular target: Sentrin-specific protease 6 (Homo sapiens) (UniProt Q9GZR1); assay: SENP6 protease inhibitors, confirmation, biochemical, luminescence, single concentration (AID 488915;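 active = mean inhibition above about 50% in the one-dose retest, limit read from the data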); details: recombinant SENP6, Z-RLRGG-aminoluciferin luminescence; at 12.5 µM; stronger effect = higher value
Sequence (Q9GZR1 628-1112 limits assumed): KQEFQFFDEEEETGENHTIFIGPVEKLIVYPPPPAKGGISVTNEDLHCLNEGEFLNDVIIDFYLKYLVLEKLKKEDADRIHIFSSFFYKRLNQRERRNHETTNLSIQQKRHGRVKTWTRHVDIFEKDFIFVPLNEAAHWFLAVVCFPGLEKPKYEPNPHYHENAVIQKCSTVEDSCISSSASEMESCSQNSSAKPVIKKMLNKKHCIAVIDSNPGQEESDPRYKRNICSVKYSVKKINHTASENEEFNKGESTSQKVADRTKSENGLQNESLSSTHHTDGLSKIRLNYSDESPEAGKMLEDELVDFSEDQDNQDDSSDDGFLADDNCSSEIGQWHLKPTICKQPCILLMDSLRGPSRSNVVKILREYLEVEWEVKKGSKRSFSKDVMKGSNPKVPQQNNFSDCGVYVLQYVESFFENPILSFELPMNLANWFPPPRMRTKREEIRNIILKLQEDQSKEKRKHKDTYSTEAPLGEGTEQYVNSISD

| SMILES | inhibition |
| --- | --- |
| O=[N+]([O-])c1ccc(C=Nc2ccc(Cl)cc2Cl)s1 | 19.4% |
| COc1cccc2sc(Nc3nc(C)c(C(C)=O)s3)nc12 | 47.9% |
| COc1ccccc1N=Cc1c(O)c2ccccc2oc1=O | 53.7% (active) |

molecular target: Sentrin-specific protease 7 (Homo sapiens) (UniProt Q9BQF6); assay: SENP7 protease inhibitors, retest, confirmation, biochemical, luminescence, single concentration (AID 488917;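 active = mean inhibition above about 50% in the one-dose retest, limit read from the data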); details: recombinant SENP7, Z-RLRGG-aminoluciferin luminescence, 40 min; at 12.5 µM; stronger effect = higher value
Sequence (Q9BQF6 706-1050 limits assumed): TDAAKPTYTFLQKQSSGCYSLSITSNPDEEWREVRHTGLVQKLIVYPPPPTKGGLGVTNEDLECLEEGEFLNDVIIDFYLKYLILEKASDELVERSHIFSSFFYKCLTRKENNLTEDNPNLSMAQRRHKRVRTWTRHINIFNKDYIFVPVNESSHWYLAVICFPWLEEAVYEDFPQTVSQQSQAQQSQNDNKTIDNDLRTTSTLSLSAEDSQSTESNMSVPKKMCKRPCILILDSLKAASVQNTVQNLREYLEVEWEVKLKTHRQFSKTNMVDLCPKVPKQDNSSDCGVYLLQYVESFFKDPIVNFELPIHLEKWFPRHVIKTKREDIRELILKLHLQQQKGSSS

| SMILES | inhibition |
| --- | --- |
| O=[N+]([O-])c1ccc(C=Nc2ccc(Cl)cc2Cl)s1 | 18.5% |
| COc1cccc2sc(Nc3nc(C)c(C(C)=O)s3)nc12 | 83.9% (active) |
| COc1ccccc1N=Cc1c(O)c2ccccc2oc1=O | 49.6% |

From PubChem BioAssay
